Experimental data from ChEMBL document CHEMBL4811254, “Beyond Basicity: Discovery of Nonbasic DENV-2 Protease Inhibitors with Potent Activity in Cell Culture” (J Med Chem, 2021).
Activity calls are given as the source filed them.

Tests used:
[1] = target: Prothrombin (Homo sapiens) (UniProt P00734); assay: Inhibition of thrombin in human plasma using Boc-Val-Pro-Arg-AMC as substrate at 25 uM preincubated with enzyme for 15 mins followed by substrate addition and measured for 15 mins by fluorimetric assay; format: cell-free; conditions: time 30.0 min
dengue virus type 2 [2] = assay: Antiviral activity against DENV2 infected in human Huh7 cells assessed as reduction in virus titer in cell supernatant by measuring inhibition of plaque formation using VeroE6 cells at 12.5 uM preincubated with viral infected Huh7 cells for 48 hrs and measured following infection of VeroE6 cells with supernatants for 7 days by plaque assay based crystal violet staining analysis; format: functional; conditions: Huh-7, 216 h, time 9 day
Summary of the method: (§1)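 Huh-7 cells seeded at 1 × 10⁴/well and incubated overnight. Infected with DENV-2 at MOI 1 for 2 h, then medium changed and compound added. […] Pooled supernatants titred by plaque assay on VeroE6 cells: 10⁻¹ to 10⁻⁶ dilutions, 1 h infection, 7 days, formaldehyde fix, crystal violet.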

[3] = Passive membrane permeability of the compound in phosphate buffered saline assessed as mass retention of the compound at 200 uM incubated for 5 hrs by PAMPA assay based HPLC analysis; format: ADME
Summary of the method: (§2)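 Precoated trilayer PAMPA, 5 h incubation. Acceptor and donor concentrations measured after 5 h. Permeability and mass retention calculated by a literature method.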

Genome polyprotein [4] = target: T1, Genome polyprotein (dengue virus type 2, UniProt P29990); assay: Inhibition of NS2B-NS3 protease in DENV2proHeLa system assessed as inhibition of luciferase signal incubated for 24 hrs by luciferase reporter gene assay; format: cell-based, HeLa
Summary of the method: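 HeLa cells stably carrying the reporter system, 2 × 10⁴ per well, given inhibitor at seeding and held 24 h at 37 °C. Cells lysed 15 min at room temperature. Luciferase read for 5 s after injecting coelenterazine (2.75 μM in PBS). Triplicate wells per concentration; percent inhibition taken against untreated cells. EC50/EC90 from 4-parameter dose-response fit, background from cell-free wells subtracted.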

[5] = target: Genome polyprotein (dengue virus type 2) (UniProt P29990); assay: Inhibition of NS2B-NS3 protease in DENV2proHeLa system assessed as inhibition of luciferase signal at 12.5 uM incubated for 24 hrs by luciferase reporter gene assay; format: cell-based; conditions: HeLa
Summary of the method: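 Stable DENV2proHeLa cells seeded at 2 × 10⁴/well and dosed immediately, then incubated 24 h at 37 °C. Cells lysed 15 min at room temperature. Luciferase read with coelenterazine (2.75 μM in PBS) injection, luminescence 5 s. Triplicates; percent inhibition calculated relative to untreated control; background from cell-free wells.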

[6] = Passive membrane permeability of the compound in phosphate buffered saline assessed as concentration of the compound in donor plate at 200 uM incubated for 5 hrs by PAMPA assay based HPLC analysis; format: ADME; summary of the method: as §2
[7] = Passive membrane permeability of the compound in phosphate buffered saline assessed as concentration of the compound in acceptor plate at 200 uM incubated for 5 hrs by PAMPA assay based HPLC analysis; format: ADME; summary of the method: as §2
Genome polyprotein [8] = target: T1, Genome polyprotein; assay: Competitive inhibition of DENV2 NS2B-NS3 protease expressed in Escherichia coli BL21 lambda(DE3) using FRET substrate preincubated with enzyme for 15 mins followed by varying concentrations of substrate addition for 15 mins by Cheng-Prusoff plot analysis
[9] = Stability of the compound assessed as bovine pancreas trypsin-mediated parent compound depletion at 0.1 mg/ml incubated for 120 mins by HPLC analysis; format: ADME, Bos taurus; conditions: cattle; for metabolised at 2 h, 0.1 mg/ml: bovine pancreas trypsin, read-out: Drug degradation
Summary of the method: (§3)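 Compound incubated with α-chymotrypsin or bovine trypsin in buffer for 120 min at 37 °C; parent compound depletion monitored.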

[10] = Passive membrane permeability of the compound in phosphate buffered saline at 200 uM incubated for 5 hrs by PAMPA assay based HPLC analysis; format: ADME; conditions: for Papp at 5 h, 200 µM: PAMPA, read-out: permeability; summary of the method: as §2
Huh-7 [11] = assay: Cytotoxicity against human Huh-7 cells assessed as reduction in cell viability at 12.5 uM incubated for 48 hrs by CellTiter-Blue assay; format: cell-based; conditions: huh-7, 48 h
Summary of the method: (§4)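 Viability by CellTiter-Blue in HeLa or Huh-7 cells exposed to compound dilutions. Plates run in parallel with the reporter assay (HeLa) or the virus titer assay (Huh-7).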

dengue virus type 2 [12] = assay: Antiviral activity against DENV2 infected in human Huh7 cells assessed as reduction in virus titer in cell supernatant by measuring inhibition of plaque formation using VeroE6 cells preincubated with viral infected Huh7 cells for 48 hrs and measured following infection of VeroE6 cells with supernatants for 7 days by plaque assay based crystal violet staining analysis; format: functional, organism-based, Huh-7; conditions: for EC50: Huh-7; for EC90: Huh-7, 216 h, time 9 day; summary of the method: as §1
[13] = Stability of the compound assessed as bovine pancreas alphachymotrypsin-mediated parent compound depletion by measuring parent compound remaining at 0.1 mg/ml incubated for 120 mins by HPLC analysis; format: ADME, Bos taurus; conditions: cattle, bovine pancreas alpha-chymotrypsin, read-out: Stabilty; summary of the method: as §3
[14] = Metabolic stability in Sprague-Dawley rat liver microsomes at 100 uM incubated for 60 mins in presence of NADPH by HPLC analysis; format: ADME, Microsome; conditions: 1 h
Summary of the method: (§5)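 Rat liver microsomes; samples incubated 60 min at 37 °C, parent compound depletion monitored.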

[15] = Cytotoxicity against human HeLa cells assessed as reduction in cell viability incubated for 24 hrs by CellTiter-Blue assay; format: cell-based; summary of the method: as §4
[16] = target: Genome polyprotein (dengue virus type 2) (UniProt P29990); assay: Inhibition of DENV2 NS2B-NS3 protease expressed in Escherichia coli BL21 lambda(DE3) using FRET substrate preincubated with enzyme for 15 mins in presence of detergent CHAPS followed by substrate addition for 15 mins by fluorescence based analysis; conditions: time 30.0 min
Trypsin (Homo sapiens) = Trypsin (Homo sapiens) (UniProt P07477+P07478+P35030); assay: Inhibition of trypsin (unknown origin) using Boc-Val-Pro-Arg-AMC as substrate at 50 uM preincubated with enzyme for 15 mins followed by substrate addition and measured for 15 mins by fluorimetric assay; format: protein assay; conditions: time 30.0 min
Huh-7 [17] = assay: Cytotoxicity against human Huh-7 cells assessed as reduction in cell viability at 10 uM incubated for 48 hrs by CellTiter-Blue assay; format: cell-based; conditions: huh-7, 48 h; summary of the method: as §4
dengue virus type 2 [18] = assay: Antiviral activity against DENV2 infected in human Huh7 cells assessed as reduction in virus titer in cell supernatant by measuring inhibition of plaque formation using VeroE6 cells at 10 uM preincubated with viral infected Huh7 cells for 48 hrs and measured following infection of VeroE6 cells with supernatants for 7 days by plaque assay based crystal violet staining analysis; format: functional; conditions: Huh-7, 216 h, time 9 day
[19] = Stability of the compound assessed as bovine pancreas alphachymotrypsin-mediated parent compound depletion at 0.1 mg/ml incubated for 120 mins by HPLC analysis; format: ADME, Bos taurus; conditions: cattle, bovine pancreas alpha-chymotrypsin, read-out: Drug degradation; summary of the method: as §3
[20] = Half life in Sprague-Dawley rat liver microsomes at 100 uM incubated for 60 mins in presence of NADPH by HPLC analysis; format: ADME, Microsome; summary of the method: as §5
[21] = target: Genome polyprotein (dengue virus type 2) (UniProt P29990); assay: Competitive inhibition of DENV2 NS2B-NS3 protease expressed in Escherichia coli BL21 lambda(DE3) assessed as increase in Km without change in Vmax using FRET substrate preincubated with enzyme for 15 mins followed by substrate addition for 15 mins by Michaelis-Menten based analysis; conditions: time 30.0 min
[22] = target: Genome polyprotein (West Nile virus) (UniProt P06935); assay: Inhibition of WNV NS2B-NS3 protease expressed in Escherichia coli BL21 lambda(DE3) using FRET substrate preincubated with enzyme for 15 mins in presence of detergent CHAPS followed by substrate addition for 15 mins by fluorescence based analysis; conditions: time 30.0 min
Genome polyprotein [23] = target: T1, Genome polyprotein; assay: Competitive inhibition of DENV2 NS2B-NS3 protease expressed in Escherichia coli BL21 lambda(DE3) using FRET substrate preincubated with enzyme for 15 mins followed by substrate addition for 15 mins by Michaelis-Menten based analysis

Sequence of Genome polyprotein (West Nile virus) (P06935 whole entry): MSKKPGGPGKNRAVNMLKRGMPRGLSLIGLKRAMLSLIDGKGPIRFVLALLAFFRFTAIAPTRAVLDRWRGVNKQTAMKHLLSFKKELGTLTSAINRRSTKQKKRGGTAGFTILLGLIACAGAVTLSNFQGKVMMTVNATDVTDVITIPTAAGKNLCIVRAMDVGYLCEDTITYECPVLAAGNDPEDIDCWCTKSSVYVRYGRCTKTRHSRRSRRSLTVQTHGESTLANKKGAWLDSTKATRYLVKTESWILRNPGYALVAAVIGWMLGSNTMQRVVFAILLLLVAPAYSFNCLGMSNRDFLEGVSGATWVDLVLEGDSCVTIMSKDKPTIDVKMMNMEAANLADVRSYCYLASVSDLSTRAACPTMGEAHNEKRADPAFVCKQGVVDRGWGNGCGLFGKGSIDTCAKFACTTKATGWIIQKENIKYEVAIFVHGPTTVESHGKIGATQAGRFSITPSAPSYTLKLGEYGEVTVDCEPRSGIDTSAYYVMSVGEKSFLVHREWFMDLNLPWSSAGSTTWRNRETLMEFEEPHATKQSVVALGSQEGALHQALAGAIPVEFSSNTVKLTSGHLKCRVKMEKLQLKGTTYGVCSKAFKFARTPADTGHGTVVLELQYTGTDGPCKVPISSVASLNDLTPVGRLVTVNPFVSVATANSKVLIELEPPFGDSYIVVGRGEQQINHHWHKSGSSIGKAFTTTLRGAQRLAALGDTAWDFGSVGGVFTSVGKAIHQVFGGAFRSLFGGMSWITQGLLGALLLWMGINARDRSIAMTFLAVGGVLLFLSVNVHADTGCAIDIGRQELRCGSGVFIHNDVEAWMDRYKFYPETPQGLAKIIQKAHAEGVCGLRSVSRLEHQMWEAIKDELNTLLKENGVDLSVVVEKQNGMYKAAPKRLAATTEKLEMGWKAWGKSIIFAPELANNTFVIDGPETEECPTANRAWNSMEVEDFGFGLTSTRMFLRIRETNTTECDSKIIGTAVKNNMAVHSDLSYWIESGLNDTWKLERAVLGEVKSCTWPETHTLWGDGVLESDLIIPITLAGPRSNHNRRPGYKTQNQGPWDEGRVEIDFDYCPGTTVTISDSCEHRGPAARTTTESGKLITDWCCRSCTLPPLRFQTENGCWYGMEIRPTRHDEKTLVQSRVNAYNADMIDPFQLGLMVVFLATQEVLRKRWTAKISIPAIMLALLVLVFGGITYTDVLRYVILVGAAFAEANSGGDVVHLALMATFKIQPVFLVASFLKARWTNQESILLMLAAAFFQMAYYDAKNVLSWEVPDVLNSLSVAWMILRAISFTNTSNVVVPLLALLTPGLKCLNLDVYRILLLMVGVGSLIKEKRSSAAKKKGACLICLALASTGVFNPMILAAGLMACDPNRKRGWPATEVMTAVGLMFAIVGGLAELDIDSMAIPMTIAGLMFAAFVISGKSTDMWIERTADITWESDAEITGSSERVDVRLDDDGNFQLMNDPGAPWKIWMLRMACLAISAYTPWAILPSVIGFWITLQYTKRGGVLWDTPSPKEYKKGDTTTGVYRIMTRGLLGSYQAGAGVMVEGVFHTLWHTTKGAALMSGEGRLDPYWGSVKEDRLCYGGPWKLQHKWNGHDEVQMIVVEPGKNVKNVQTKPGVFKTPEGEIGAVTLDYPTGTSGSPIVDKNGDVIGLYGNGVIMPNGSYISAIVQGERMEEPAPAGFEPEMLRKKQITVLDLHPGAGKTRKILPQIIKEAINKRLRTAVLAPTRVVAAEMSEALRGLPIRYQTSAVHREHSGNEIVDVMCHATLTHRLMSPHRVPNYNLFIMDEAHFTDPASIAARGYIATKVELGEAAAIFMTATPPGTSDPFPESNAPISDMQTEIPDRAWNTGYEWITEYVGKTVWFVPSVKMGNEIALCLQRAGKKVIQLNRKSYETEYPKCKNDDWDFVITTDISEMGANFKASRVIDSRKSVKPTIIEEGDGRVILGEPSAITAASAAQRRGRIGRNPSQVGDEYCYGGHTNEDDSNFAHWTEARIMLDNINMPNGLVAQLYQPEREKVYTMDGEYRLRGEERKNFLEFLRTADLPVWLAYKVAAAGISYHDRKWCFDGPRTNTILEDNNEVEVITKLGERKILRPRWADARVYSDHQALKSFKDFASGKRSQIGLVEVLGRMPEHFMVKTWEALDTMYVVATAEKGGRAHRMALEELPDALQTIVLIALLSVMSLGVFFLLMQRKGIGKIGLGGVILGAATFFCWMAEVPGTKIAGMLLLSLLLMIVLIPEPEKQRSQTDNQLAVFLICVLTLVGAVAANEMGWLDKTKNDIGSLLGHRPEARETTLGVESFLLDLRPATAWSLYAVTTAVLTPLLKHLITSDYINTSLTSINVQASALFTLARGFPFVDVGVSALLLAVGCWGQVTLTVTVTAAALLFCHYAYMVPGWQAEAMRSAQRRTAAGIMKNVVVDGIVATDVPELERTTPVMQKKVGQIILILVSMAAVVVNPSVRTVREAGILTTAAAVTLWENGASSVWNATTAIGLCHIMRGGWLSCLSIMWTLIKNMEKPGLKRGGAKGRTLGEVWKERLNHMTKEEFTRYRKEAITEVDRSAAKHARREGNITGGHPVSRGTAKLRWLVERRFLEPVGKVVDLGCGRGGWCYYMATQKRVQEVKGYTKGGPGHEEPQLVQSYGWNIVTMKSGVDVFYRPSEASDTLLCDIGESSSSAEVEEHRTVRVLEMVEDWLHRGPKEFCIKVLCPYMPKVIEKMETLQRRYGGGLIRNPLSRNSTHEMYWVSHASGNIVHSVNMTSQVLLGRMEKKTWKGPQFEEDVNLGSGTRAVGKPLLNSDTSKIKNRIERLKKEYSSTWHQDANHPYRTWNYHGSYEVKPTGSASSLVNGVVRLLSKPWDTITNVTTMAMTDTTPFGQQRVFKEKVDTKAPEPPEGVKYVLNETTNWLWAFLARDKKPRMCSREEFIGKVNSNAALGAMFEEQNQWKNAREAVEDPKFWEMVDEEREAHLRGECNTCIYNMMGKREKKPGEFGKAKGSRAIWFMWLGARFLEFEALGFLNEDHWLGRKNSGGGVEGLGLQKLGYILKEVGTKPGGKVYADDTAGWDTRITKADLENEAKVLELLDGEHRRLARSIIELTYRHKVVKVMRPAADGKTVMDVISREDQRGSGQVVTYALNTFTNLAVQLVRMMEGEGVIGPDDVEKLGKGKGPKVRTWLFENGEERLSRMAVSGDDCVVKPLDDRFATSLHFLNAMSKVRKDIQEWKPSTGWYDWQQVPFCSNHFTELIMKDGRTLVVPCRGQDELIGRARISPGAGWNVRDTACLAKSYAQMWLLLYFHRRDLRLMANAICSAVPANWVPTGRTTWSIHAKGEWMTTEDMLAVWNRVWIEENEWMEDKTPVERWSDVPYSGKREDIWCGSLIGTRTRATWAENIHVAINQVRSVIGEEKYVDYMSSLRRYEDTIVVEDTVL

SMILES	inhibition [1]	inhibition at 12.5 µM (dengue virus type 2 [2]) [%]	Activity [3] [%]	EC50 (Genome polyprotein [4]) [µM]	inhibition [5] [%]	Activity [6] [µM]	Activity [7] [µM]	Ki (Genome polyprotein [8]) [µM]	metabolised at 2 h, 0.1 mg/ml [9] [%]	Papp at 5 h, 200 µM [10] [×10⁻⁶ cm/s]	Activity (Huh-7 [11]) [%]	EC50 (dengue virus type 2 [12]) [µM]	EC90 (dengue virus type 2 [12]) [µM]	remaining at 2 h, 0.1 mg/ml [13] [%]	Stabilty [14]	CC50 at 24 h [15] [µM]	inhibition [16]	inhibition (Trypsin (Homo sapiens))	metabolised at 2 h, 0.1 mg/ml [19] [%]	half-life at 100 µM [20] [min]	other results
NC(=O)c1cccc(NC(=O)[C@@H](NC(=O)c2ccc(Oc3ccc(C(F)(F)F)cc3)cc2)c2ccc(OCc3ccccc3)cc2)c1	inactive	100	3.7	1.2	76	188	6.9	6.3	25	1.4	< 20	0.24	4.8	70	Stable	> 100	Active	inactive			
CCCCCC(=O)N[C@H](C(=O)NCc1ccc(C(N)=O)cc1)c1ccc(OCc2ccccc2)cc1	inactive			6.3	66											> 100		inactive			Activity (Huh-7 [17]): < 20%; inhibition at 10 µM (dengue virus type 2 [18]): 34%; permeability ([10]; pampa, 5 h, 200 µM): Impermeable
NC(=O)c1cccc(NC(=O)[C@@H](NC(=O)c2ccc(N3CCOCC3)cc2)c2ccc(OCc3ccccc3)cc2)c1	inactive	96	7.1	2.2	79	181	8.1			1.7	< 20	0.85	15			> 100	Active	inactive	40	27	Stabilty ([9]; isolated protein, 2 h): Unstable
NC(=O)c1cccc(NC(=O)[C@@H](NC(=O)c2ccc(-c3ccc(Cl)cc3)cc2)c2ccc(OCc3ccccc3)cc2)c1	inactive	100	5.5	1.2	78	187	3.7	6.9	25	0.7	< 20	1.6	4.7	70	Stable	> 25	Active	inactive			inhibition [21]: Active; inhibition [22]: Active; Ki (Genome polyprotein [23]): 4.1 µM
CCCCCC(=O)N[C@H](C(=O)NCc1ccc(NC(=N)N)cc1)c1ccc(OCc2ccccc2)cc1									25								Active		40	55	
